Entries after “also recorded” stand apart in the source; their conditions may differ. Where two headings read alike, the source gives them in different places. Where only a bound is given, the exact number is not on record here.

Data set [1] relates to P. falciparum 3D7 strain parasites. In words: In vitro P. falciparum growth and proliferation assay. Format: cell-based, Plasmodium falciparum. The settings on record: for IC50: read-out: Pf3D7 IC50; for fold reduction in Pf3D7 activity: versus the comparator analogue named in the sentence.
Data set [2] relates to histone H3K4me3. As to conditions: ref [13]; cited from earlier work.
Data set [3] has as its system HepG2 cells. The settings on record: Table 5; ref [21]; cited from earlier work.
Data set [4] relates to chloroquine-sensitive and chloroquine-resistant parasites. The settings on record: ref [13]; cited from earlier work.
The conditions of data set [5]: cited from earlier work.
In data set [6] the test system is histone H3K4me3. Kind of data set: Parasite histone methylation analysis. The class given is cell-based, P. falciparum 3D7. As to conditions: 5-fold IC50, 12 hours, relative to DMSO control. The gist of the method: (§1)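 3D7 cultures were exposed for 12 h to test compound, chloroquine or DMSO vehicle. Infected blood was saponin-treated (0.15% in PBS) to remove red cells, and freed parasites were lysed by bath sonication in 2% SDS for Western blot. Trimethyl-specific bands were quantified by densitometry, normalized to core histone H3 signal and expressed relative to DMSO-treated parasites.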

For data set [7] the following is noted: cited from earlier work. The source holds these as a separate data set.
The conditions of data set [8]: ref [21]; cited from earlier work.
Data set [9] deals with HepG2 cells. Kind of data set: In vitro cytotoxicity assay. The class given is cell-based, human. As to conditions: for HepG2/Pf3D7: ratio HepG2 IC50 / Pf3D7 IC50; for IC50: read-out: HepG2 IC50.
Data set [10] relates to histone H3K9me3. Kind of data set: Parasite histone methylation analysis. The class given is cell-based, P. falciparum 3D7. The settings on record: 5-fold IC50, 12 hours, relative to DMSO control. The gist of the method:
as §1

The test system of data set [11] is highly synchronized P. falciparum parasites. As to conditions: throughout the intraerythrocytic life cycle; ref [13]; cited from earlier work.
Data set [12] relates to histone H3K9me3. As to conditions: ref [13]; cited from earlier work.
For data set [13] the following is noted: microsomes, cited from earlier work.
[14] abbreviates: Plasmodium falciparum, 3D7, 72 h.
Where [15] appears, read: P. falciparum 3D7 strain, three-day SYBR Green I assay.
The mark [16] stands for this setting: HepG2 cells, three days, CellTiterBlue.

As usually defined, the IC50 is the concentration at which inhibition is half-maximal. As to `COc1cc2nc(N3CCCN(C)CC3)nc(NC3CCN(Cc4ccccc4)CC3)c2cc1OC` [Compound 1, (1-Benzyl-4-piperidyl)[6,7-dimethoxy-2-(4-methyl-1,4-diazepin-1-yl)-4-quinazolinyl]amine], the IC50 in [1] (setting [14]) is 43.4 nM. The “H3K4me3 levels of the parasite” value in data set [2] is recorded as “decrease; also recorded: reduced”. The HepG2/3D7 in data set [3] was 110.6. Also, in data set [4], the “potency against chloroquine-sensitive versus chloroquine-resistant parasites” value is reported as “equally potent”. Also, the “logD pH 3” value in [5] (pH 3) was 0.5. In data set [5] (pH 7.4), the “logD pH 7.4” value is 5. In addition, the “H3K4me3 levels in treated parasites” value in data set [6] is given as “decreased”. In addition, the “solubility pH 2” value in [7] (pH 2) is >100 μg/ml. In addition, the “solubility pH 6.5” value in [7] (pH 6.5) is reported as >100 μg/ml. Further, the “rat plasma t1/2” value in data set [8] was >4 h. The HepG2/Pf3D7 in data set [9] is on record as 110.6. Besides, the “H3K9me3 levels in treated parasites” value in data set [10] was “decreased”. In addition, the killing phenotype result in data set [11] was “fast killing phenotype”. Further, the “H3K9me3 levels of the parasite” value in data set [12] was “decrease”. In data set [13], the “rat microsome t1/2” value is 0.883 h. Moreover, the “in vitro CLint” value in data set [13] (rat) is given as 33 μl/min/mg protein.

Turning to `COc1cc2nc(N3C=CC=CC=C3)nc(NC3CCN(Cc4ccccc4)CC3)c2cc1OC` [Compound 4, (1-Benzyl-4-piperidyl)[2-(1-azepinyl)-6,7-dimethoxy-4-quinazolinyl]amine], the “Pf3D7 activity (in words)” value in data set [1] (P. falciparum 3D7 strain) is “comparable to 1”. In addition, the IC50 in data set [1] (setting [14]) is 29.1 nM.

As for `COc1cc2nc(N3CCN(C)CC3)nc(NC(C)C)c2cc1OC` [Compound 51, (Isopropyl)[6,7-dimethoxy-2-(4-methyl-1-piperazinyl)-4-quinazolinyl]amine], the IC50 in [1] (setting [14]) is > 300 nM. The “fold reduction in Pf3D7 activity” value in data set [1] is 7-17 fold.

As to `COc1cc2nc(N3CCCN(C)CC3)nc(N(C)C3CCN(Cc4ccccc4)CC3)c2cc1OC` [Compound 60, (1-Benzyl-4-piperidyl)-N-methyl[6,7-dimethoxy-2-(4-methyl-1,4-diazepin-1-yl)-4-quinazolinyl]amine], the concentration for half-maximal inhibition (IC50) in [1] (setting [15]) turned out to be 159 nM; in data set [9] (setting [16]), 6000 nM. Also, the “fold reduction in Pf3D7 activity” value in [1] is 10-20 fold. Further, the HepG2/Pf3D7 in data set [9] came out at 37.9.

`COc1cc2nc(N3CCCCC3)nc(N(C)C3CCN(Cc4ccccc4)CC3)c2cc1OC` [Compound 61, (1-Benzyl-4-piperidyl)-N-methyl(6,7-dimethoxy-2-piperidino-4-quinazolinyl)amine]: the IC50 came out at 495 nM in [1] (setting [14]) and 8100 nM in data set [9] (Homo sapiens, HepG2, 72 h). In data set [1], the “fold reduction in Pf3D7 activity” value is reported as 10-20 fold. Moreover, the HepG2/Pf3D7 in [9] was 16.4.

As for `COc1cc2nc(N3C=CC=CC=C3)nc(N(C)C3CCN(Cc4ccccc4)CC3)c2cc1OC` [Compound 62, (1-Benzyl-4-piperidyl)-N-methyl[2-(1-azepinyl)-6,7-dimethoxy-4-quinazolinyl]amine], the 50% inhibitory concentration (IC50) in data set [1] (setting [14]) stood at 400 nM; in data set [9] (Homo sapiens, HepG2, 72 h), 5400 nM. Further, the “fold reduction in Pf3D7 activity” value in data set [1] was 10-20 fold. Besides, in data set [9], the HepG2/Pf3D7 is listed as 13.6.

Take `COc1cc2nc(N3CCN(c4ccccn4)CC3)nc(N(C)C3CCN(Cc4ccccc4)CC3)c2cc1OC` [Compound 63, (1-Benzyl-4-piperidyl)-N-methyl{6,7-dimethoxy-2-[4-(2-pyridyl)-1-piperazinyl]-4-quinazolinyl}amine]: the IC50 came out at 472 nM in [1] (setting [14]) and 9600 nM in data set [9] (Homo sapiens, HepG2, 72 h). In data set [1], the “fold reduction in Pf3D7 activity” value is reported as 10-20 fold. In addition, in [9], the HepG2/Pf3D7 is on record as 20.4.

Turning to `COc1cc2nc(N3CCCN(C)CC3)nc(OC3CCN(Cc4ccccc4)CC3)c2cc1OC` [Compound 65, 4-(1-Benzyl-4-piperidyloxy)-6,7-dimethoxy-2-(4-methyl-1,4-diazepin-1-yl)quinazoline], the figures for the IC50 in [1] (setting [15]) and in [9] (setting [16]) were 1460 nM and 7900 nM, respectively. Moreover, the HepG2/Pf3D7 in data set [9] is 5.4.

As to `COc1cc2nc(N3CCN(c4ccccn4)CC3)nc(OC3CCN(Cc4ccccc4)CC3)c2cc1OC` [Compound 66, 4-(1-Benzyl-4-piperidyloxy)-6,7-dimethoxy-2-[4-(2-pyridyl)-1-piperazinyl]quinazoline], the IC50 in data set [1] (setting [14]) was found to be 2060 nM; in data set [9] (Homo sapiens, HepG2, 72 h) it was 15700 nM. For the same compound, the HepG2/Pf3D7 in data set [9] worked out at 7.7.

As to `CN1CCCN(c2nc(NC3CCN(Cc4ccccc4)CC3)c3ccccc3n2)CC1` [Compound 73, (1-Benzyl-4-piperidyl)[2-(4-methyl-1,4-diazepin-1-yl)-4-quinazolinyl]amine], the IC50 came to 101 nM in data set [1] (setting [15]) and 7000 nM in [9] (setting [16]). In data set [9], the HepG2/Pf3D7 is 69.6.

Take `c1ccc(CN2CCC(Nc3nc(N4CCCCC4)nc4ccccc34)CC2)cc1` [Compound 74, (1-Benzyl-4-piperidyl)(2-piperidino-4-quinazolinyl)amine]: the IC50 in data set [1] (setting [14]) was found to be 385 nM.

With `CCN(CC)CCCC(C)Nc1ccnc2cc(Cl)ccc12` (stereo not drawn) [chloroquine], the “H3K4me3 levels in treated parasites” value in [6] is reported as “slight decrease”. The “H3K9me3 levels in treated parasites” value in [10] was “slight increase”.

On to “(1-Benzyl-4-piperidyl){6,7-dimethoxy-2-[4-(2-pyridyl)-1-piperazinyl]-4-quinazolinyl}amine [Compound 75]”, for which the IC50 was 354 nM in data set [1] (setting [15]) and 5000 nM in data set [9] (setting [16]). Also, in data set [9], the HepG2/Pf3D7 is listed as 14.2.

(Values after PMC4177335 (ChemMedChem, 2014).)
